High-throughput results from PubChem BioAssay.
In the library only some 2% were active in any assay of this set; here they are far more common.
Xi reactivation – activators of X-chromosome reactivation in mouse fibroblasts. XiGFP mouse fibroblasts, % GFP-positive cells imaging, 3 d; cells co-treated with 5-aza-dC sensitizer; scaled so ellipticine positive control = 100%. activation, % at 7.58 µM. 360,000 compounds, 0.055% hits. AID 743238;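 active means mean normalized replicate activation at least 10% and every replicate at or above 10%; inconclusive means only one of the two criteria met; inactive means mean below 10% and not all replicates reach 10%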;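 further: 0% = median of on-plate neutral control wells and 100% = ellipticine 6 µM median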
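Assay system – SV40-immortalized XiGFP fibroblast cells, line 68-5-11 · Buffer or medium – DMEM supplemented with 5-aza-dC as sensitizing agent · Dosing – one concentration, pinned · Benchmarks – positive control ellipticine, 6 µM final · Times – 3 days compound exposure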
DENV2 CPE – DENV2-induced cell death inhibition; DENV2-infected cells, cytopathic effect rescue, plate reader; CPE inhibition, % at 9.99 µM; 350,000 compounds, 1.7% hits; AID 651640; in the data active means CPE inhibition above about 20%, passing the limit was not always enough; inconclusive means no clear call, values can overlap the other calls; tested in BHK-21 cells;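 further: 0% = median of neutral control wells and 100% = median of positive control wells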
S100A4 inh HTS – blocks human S100A4 binding to myosin IIA peptide. P26447. S100A4/TAMRA-MyoIIA peptide fluorescence polarization. inhibition, % at 10.7 µM. 360,000 compounds, 0.14% hits. AID 652163;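 active means mean inhibition of at least 70% across replicates, with every replicate also reaching that level; inconclusive means mean inhibition reaches 70% but some replicates fall short; inactive means mean inhibition below 70%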
Target sequence (P26447 whole entry, looked up): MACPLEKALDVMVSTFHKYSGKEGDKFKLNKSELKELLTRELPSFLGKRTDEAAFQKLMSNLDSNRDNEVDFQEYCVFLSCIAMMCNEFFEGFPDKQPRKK
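Compound dosing: one dose per compound; test system: human S100A4 monomer with TAMRA-labelled myosin IIA peptide; probe or stimulus: TAMRA-labelled myosin IIA heavy-chain peptide probe, 5 nM; medium: HEPES buffer with Ca2+, pH 7.2; schedule: 5 min incubation before reading; benchmarks: neutral control DMSO, positive control TFP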
E-sel inducer – induces E-selectin expression in human endothelial cells. P16581. HUVEC E-selectin immunofluorescence imaging; normalized: neutral wells 0, TNF-alpha wells 100. activation, % at 7.58 µM. 260,000 compounds, 0.37% hits. AID 686992;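 active means mean E-selectin-positive cell signal at least 10% of the positive control, reached in at least 60% of replicates, without over 20% cell loss; inconclusive means no rule given, readout overlaps actives, possibly toxicity-flagged; inactive means the rest, including those meeting only one limit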
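assay system = HUVEC, human umbilical vein endothelial cells | input = 3,000 HUVEC seeded per well | medium = EGM-2 growth medium on 0.1% gelatin-coated wells | dosing = one compound dose added by pin transfer | signal = immunofluorescence imaging | read-out basis = % PE-positive cells | control set = TNF-alpha, DMSO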
* = called active by the depositor.

What do the screens show for `CCc1ccccc1NC(=O)c1cnc2n(c1=O)CCS2`?
Xi reactivation: 0; DENV2 CPE: 35*; S100A4 inh HTS: -3; E-sel inducer: 0

How did O=C(CCCl)Nc1nnc(SCC(=O)NC2CCCC2)s1 do in these assays?
DENV2 CPE: 0; S100A4 inh HTS: 0

How did Cc1ccc(NC(=O)CSCC(=O)N2CCN(C(=O)c3ccco3)CC2)cc1 do in these assays?
Xi reactivation: 0; DENV2 CPE: 6; S100A4 inh HTS: 6; E-sel inducer: 0

How did CCOC(=O)CCCN1CC(O)=C(c2nc(-c3ccc(Cl)cc3)cs2)C1=N do in these assays?
Xi reactivation: 0; DENV2 CPE: -3; S100A4 inh HTS: -1

Results for Cc1ccc(SCc2cc(=O)[nH]c(/N=C(\N)Nc3ccccc3Sc3ccccc3)n2)cc1 ?
Xi reactivation: 0

What do the screens show for `CN1C[C@H](O)COC[C@H]2O[C@@H](CC(=O)NC3CCCC3)CC[C@@H]21`?
Xi reactivation: 0; DENV2 CPE: -1; S100A4 inh HTS: 11; E-sel inducer: 0

What do the screens show for `COc1ccc(OC)c(N/C(C)=C/C(=O)c2ccncc2)c1`?
Xi reactivation: 0; DENV2 CPE: 0; S100A4 inh HTS: 32; E-sel inducer: 0

What do the screens show for `O=C(NC1CCC1)[C@@H]1[C@@H](CO)[C@@H]2Cn3c(ccc(C4=CCCCC4)c3=O)[C@@H]2N1C(=O)C1CCOCC1`?
Xi reactivation: 0; DENV2 CPE: 56*; S100A4 inh HTS: -6; E-sel inducer: 0

Results for Clc1ccccc1C1=Nn2c(nnc2-c2ccco2)SC1 ?
Xi reactivation: 0; DENV2 CPE: 3; S100A4 inh HTS: -4

What do the screens show for `N#C/C(=C/c1ccc(-c2ccc(Br)cc2)o1)C(=O)NC1CCCCC1`?
Xi reactivation: 0; DENV2 CPE: 15; S100A4 inh HTS: 2

Results for C[C@@H]1CN([C@@H](C)CO)C(=O)Cc2cc(NC(=O)CCCCCC(=O)Nc3ccccc3N)ccc2O[C@H]1CN(C)Cc1ccc(C(F)(F)F)cc1 ?
Xi reactivation: 0; DENV2 CPE: 50*; S100A4 inh HTS: -1; E-sel inducer: 0

What do the screens show for `CN(C)CC(=O)N[C@H]1CC[C@H](CCn2cc(C3CCCCC3)nn2)O[C@H]1CO`?
Xi reactivation: 0; DENV2 CPE: 41*; S100A4 inh HTS: 2; E-sel inducer: 0

How did C[C@H]1CN([C@@H](C)CO)C(=O)Cc2cc(NC(=O)C3CCCCC3)ccc2O[C@H]1CN(C)C(=O)NC1CCCCC1 do in these assays?
Xi reactivation: 0; DENV2 CPE: -5; S100A4 inh HTS: 5; E-sel inducer: 307*

How did CCn1nc(C(=O)OCC(=O)N(CCC#N)c2ccccc2)c2ccccc2c1=O do in these assays?
Xi reactivation: 0; DENV2 CPE: 75*; S100A4 inh HTS: 2

How did CCCC#Cc1ccc([C@H]2[C@@H](CO)N3CCCCN(Cc4cncnc4)C[C@@H]23)cc1 do in these assays?
Xi reactivation: 1; DENV2 CPE: 14; S100A4 inh HTS: 4; E-sel inducer: 0

How did CO[C@H]1CN(C)C(=O)c2cc(NC(=O)Nc3cc(F)ccc3F)ccc2OC[C@H](C)N(C(=O)c2ccccn2)C[C@H]1C do in these assays?
Xi reactivation: 0; DENV2 CPE: 2; S100A4 inh HTS: -9; E-sel inducer: 0

Results for COc1cc2c(cc1OC)CN(C(=O)[C@@H]1[C@H]3C(=O)O[C@H](c4ccccc4)[C@H](c4ccccc4)N3[C@H](c3ccc(O)cc3)[C@@]13C(=O)Nc1ccc(C#CCCO)cc13)CC2 ?
DENV2 CPE: 3; S100A4 inh HTS: 15

What do the screens show for `C=C(C)CNC(=O)C1CCC(=O)N(CCCc2ccccc2)C1` (stereo not drawn)?
Xi reactivation: 0; DENV2 CPE: 1; S100A4 inh HTS: 4; E-sel inducer: 0

How did CCCN1C[C@H](C)[C@@H](OC)CN(C)C(=O)c2cc(NC(=O)NC3CCCCC3)ccc2OC[C@H]1C do in these assays?
Xi reactivation: 0; DENV2 CPE: 2; S100A4 inh HTS: 6; E-sel inducer: 0

Results for C[C@@H]1CCCCO[C@H](CN(C)C(=O)CCC(F)(F)F)[C@H](C)CN([C@@H](C)CO)C(=O)c2cc(NC(=O)Nc3ccc4c(c3)OCO4)ccc2O1 ?
Xi reactivation: 0; DENV2 CPE: 26*; S100A4 inh HTS: -3; E-sel inducer: 1

How did CN(C)CCCNC(=O)C[C@@H]1CC[C@H]2[C@@H](COC[C@@H](O)CN2Cc2ccc(Cl)c(Cl)c2)O1 do in these assays?
Xi reactivation: 0; DENV2 CPE: -1; S100A4 inh HTS: 137*; E-sel inducer: 0

Results for Cc1c(N)cc(N)cc1C(=O)O ?
Xi reactivation: 0; DENV2 CPE: 4; S100A4 inh HTS: 12

What do the screens show for `COc1ccc(S(=O)(=O)N2CC[C@@H]3[C@H]2c2cc(C#Cc4cccc(OC)c4)ccc2N[C@@H]3CO)cc1`?
Xi reactivation: 0; DENV2 CPE: -1; S100A4 inh HTS: -4; E-sel inducer: 1

Results for Cn1nc(-c2ccc(Cl)cc2)cc1NC(=O)Nc1ccccc1 ?
Xi reactivation: 0; DENV2 CPE: -3; S100A4 inh HTS: -8; E-sel inducer: 0

Results for COc1cccc(S(=O)(=O)N(C)C[C@@H]2Oc3cc(C4=CCCC4)ccc3S(=O)(=O)N([C@H](C)CO)C[C@H]2C)c1 ?
Xi reactivation: 0; DENV2 CPE: 55*; S100A4 inh HTS: -6; E-sel inducer: 0

How did OC[C@@H]1[C@@H](c2ccc(-c3ccccc3)cc2)[C@H]2CN(CCC(F)(F)F)CCCCN12 do in these assays?
Xi reactivation: 0; DENV2 CPE: 20*; S100A4 inh HTS: 10; E-sel inducer: 0

What do the screens show for `C[C@H]1CN([C@@H](C)CO)C(=O)c2cccc(NC(=O)C3CCCCC3)c2O[C@H]1CN(C)C(=O)Nc1ccc2c(c1)OCO2`?
Xi reactivation: 1; DENV2 CPE: 0; S100A4 inh HTS: -29; E-sel inducer: 1

Results for CC1=NN(c2ccccc2)C(c2ccco2)C1 (stereo not drawn) ?
Xi reactivation: 0; DENV2 CPE: 7; S100A4 inh HTS: 1; E-sel inducer: 0

Results for CN1C(=O)c2cc(NC(=O)c3cccc(C#N)c3)ccc2OC[C@H]2O[C@@H](CC(=O)NCCN3CCCC3)CC[C@@H]21 ?
Xi reactivation: 0; DENV2 CPE: 0; S100A4 inh HTS: 6; E-sel inducer: 0

Results for C#CCOCCOCCOCCNc1nc(N2CCN(C(=O)[C@H](CC(N)=O)n3cc(C(N)[C@H](C)CC)nn3)CC2)nc(N2CCN(C(=O)[C@H](CC(N)=O)n3cc(C(N)[C@@H](C)CC)nn3)CC2)n1 (stereo partly drawn) ?
Xi reactivation: 0; DENV2 CPE: 21*; S100A4 inh HTS: -6; E-sel inducer: 1

Results for C/C(=N\NC(=O)c1nnn(-c2nonc2N)c1-c1ccccc1)c1cccnc1 ?
Xi reactivation: 0; DENV2 CPE: 96*; S100A4 inh HTS: -4
